Laboratory results reported in ChEMBL document CHEMBL4513216, “Probing the Open Global Health Chemical Diversity Library for Multistage-Active Starting Points for Next-Generation Antimalarials” (ACS Infect Dis, 2020).

Assay: Toxicity liver stage against HepG2, at 10uM
Format: cell-based
Set-up: test concentration 10 uM, cell line HepG2-A16-CD81EGFP
Settings: human, HepG2-A16-CD81EGFP cells; read-out: INHIBITION
Outline: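 Uninfected HepG2-A16-CD81EGFP cells, 3 × 10^3 per well, 1536-well, plated on prespotted compound at 10 μM final, parasite-free screening media added to match infected plates; puromycin 10 μM positive, DMSO 0.5% negative; run in parallel with 48 h PbLuc assay at 37 °C, 5% CO2; viability by CellTiter-Glo luminescence, normalized to controls.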

Work on `CC(=O)c1ccc(S(=O)(=O)N2CCOC(Cn3ccnc3)C2)cc1` (stereo not drawn) yielded a cytotoxicity at 10 µM of 6.58%.
With `O=C(NC[C@H]1OC[C@@H](NCc2ccccn2)[C@@H]1O)c1ccncc1` the cytotoxicity at 10 µM was -9.77%.
With `O=C(NC[C@H]1OC[C@@H](NC2CCCC2)[C@@H]1O)C1CCCC1` the cytotoxicity at 10 µM was -2.15%.
With `CC(C)N1CC[C@H](c2nc3ccc(C(F)(F)F)cc3[nH]2)C1` the cytotoxicity at 10 µM was -2.07%.
`CC(=O)N1CC[C@H](c2nnc(Cc3c[nH]c4ccccc34)o2)C1` showed a cytotoxicity at 10 µM of 8.12%.
In the case of `Cc1cc(CN(C)CCC(O)c2ccccc2)no1` (stereo not drawn), the cytotoxicity at 10 µM is reported as 0.238%.
With `CO[C@@H]1CN(c2ccccc2)S(=O)(=O)[C@@]12CCNC2` the cytotoxicity at 10 µM was -2.64%.
`CC[C@H](C)[C@H](NC(=O)c1cccc(-n2cnnn2)c1)C(=O)OC` showed a cytotoxicity at 10 µM of 7.98%.
Work on `CCc1c(C)sc2nc3n(CCN(C)C)nc(SC)n3c(=O)c12` yielded a cytotoxicity at 10 µM of 2.26%.
Compound `CNC(=O)c1nc(CC(=O)Nc2ccc3cc[nH]c3c2)no1` has a cytotoxicity at 10 µM of 7.98%.
For `CCN(CC)c1nc2ccsc2c(=O)n1CCC(=O)NCc1cccs1`, the cytotoxicity at 10 µM was -5.27%.
`COc1ccc(Cl)cc1NC(=O)CN1CCc2nc(NC(C)=O)sc2C1` gave a cytotoxicity at 10 µM of -4.2%.
`Cc1cc(C(O)CCNC(=O)COc2ccccc2F)c(C)o1` (stereo not drawn) gave a cytotoxicity at 10 µM of 0.931%.
`CCC(=O)NCc1cc(C2CC2)n(C2CCCC2)n1` showed a cytotoxicity at 10 µM of -4.36%.
`Cn1cc(CN2CCc3ncnc(N4CCCC4)c3CC2)cn1` gave a cytotoxicity at 10 µM of -0.818%.
For `Cn1cccc1C(=O)N1C[C@@H]2CCCO[C@@H]2[C@H](N2CCOCC2)C1`, the cytotoxicity at 10 µM was -1.19%.
With `Cc1noc(C)c1CN1C[C@@H]2CN(C(=O)c3cscn3)C[C@@H]2C1` the cytotoxicity at 10 µM was -3.09%.
`Cc1ccc(C(=O)N2CCc3ncc(Cn4cccn4)n3CC2)cn1` showed a cytotoxicity at 10 µM of 7.25%.
With `Cc1cccc(CN2C[C@@H]3CN(C(=O)c4ccco4)C[C@@H]3C2=O)c1` the cytotoxicity at 10 µM was -3.72%.
`CC(=O)N1CCOC2(CCCN(Cc3ccc(Cl)c(C(F)(F)F)c3)C2)C1` (stereo not drawn) showed a cytotoxicity at 10 µM of 3.68%.
For `O=C(O)CN1CCC2(CCc3ccccc32)CC1`, the cytotoxicity at 10 µM was -3.7%.
For `Cc1nc(CO[C@@H]2CN(Cc3ccccn3)[C@@H]3COC[C@@H]32)cs1`, the cytotoxicity at 10 µM was 5.45%.
In the case of `COCC1CN(C(=O)N2CCCC2)Cc2cnn(CC3CCCC3)c21` (stereo not drawn), the cytotoxicity at 10 µM is reported as 9.23%.
Work on `COCC(=O)N1CC[C@@H]2CN(Cc3cccc(Cl)c3)S(=O)(=O)[C@@H]2CC1` yielded a cytotoxicity at 10 µM of -3.07%.
In the case of `Cc1cc(C)nc(Nc2nccnc2C2CCCN(C(C)C)C2)n1` (stereo not drawn), the cytotoxicity at 10 µM is reported as -6.15%.
Compound `Cc1nc2c(c(=O)[nH]1)CN(Cc1ccc3c(c1)CCCN3C)CC2` has a cytotoxicity at 10 µM of -3.55%.
`Cc1ccc(-c2nc(C3CCN(C(=O)c4cnn(C)c4)CC3)no2)cn1` gave a cytotoxicity at 10 µM of -1.55%.
With `O=C(c1c(F)cccc1F)N1CCC[C@@H]1Cn1c(=O)oc2ccccc21` the cytotoxicity at 10 µM was 4.42%.
Compound `COCC(=O)NCCc1nc2cc(-c3ccc(OC)cc3)ncn2n1` has a cytotoxicity at 10 µM of 10.5%.
Compound `CNC(=O)C1(CCCc2ccccn2)CN(Cc2scnc2C)C1` has a cytotoxicity at 10 µM of 18%.
`Cc1cc(C)n(CC(=O)N2CCCC(c3cc4cccnc4[nH]3)C2)n1` (stereo not drawn) gave a cytotoxicity at 10 µM of 8.3%.
With `Cn1c(=O)cc(C(=O)NC(Cc2ccsc2)c2cccnc2)[nH]c1=O` (stereo not drawn) the cytotoxicity at 10 µM was 0.913%.
Work on `COCCn1cnnc1C1CCCN(c2cnccn2)C1` (stereo not drawn) yielded a cytotoxicity at 10 µM of -2.22%.
`CCS(=O)(=O)N1CCc2nc(C3CCN(C(=O)C4CC4)C3)nc(O)c2C1` (stereo not drawn) gave a cytotoxicity at 10 µM of -25.9%.
Compound `Cc1nc(O)c2nnn(C[C@H]3CCCN3C(=O)C3CCCC3)c2n1` has a cytotoxicity at 10 µM of -26.9%.
Compound `CN1CCN(c2ccccc2CNC(=O)Cc2cccc(F)c2)CC1` has a cytotoxicity at 10 µM of -6.29%.
With `N#CCCN(Cc1cccnc1)C(=O)c1cc(Cl)c[nH]1` the cytotoxicity at 10 µM was -18.4%.
In the case of `Cc1cnn(CC2CCN(CC(O)CN3CCC(C)CC3)CC2)c1` (stereo not drawn), the cytotoxicity at 10 µM is reported as 5.11%.
For `CC(c1ccccc1Cl)N(C(=O)CSCC(N)=O)C1CC1` (stereo not drawn), the cytotoxicity at 10 µM was -36.3%.
`COc1cccc(CC(C)NC(=O)NC(C)C)c1` (stereo not drawn) gave a cytotoxicity at 10 µM of 4.72%.
Compound `COc1cccc(CC(C)NC(=O)NCCNC(C)=O)c1` (stereo not drawn) has a cytotoxicity at 10 µM of 7.89%.
Compound `CC(NC(=O)NCCCO)c1ccc(-c2ccncc2)cc1` (stereo not drawn) has a cytotoxicity at 10 µM of 6.93%.
Compound `CCCn1nc(C(=O)NCc2nnc3n2CCC3)ccc1=O` has a cytotoxicity at 10 µM of -3.18%.
In the case of `CCc1nc(CN2CC(C(=O)OC)O[C@H](C)C2)cs1` (stereo partly drawn), the cytotoxicity at 10 µM is reported as -10.9%.
For `CCc1noc(C(C)N2CCN(Cc3cnc(C)cn3)CC2)n1` (stereo not drawn), the cytotoxicity at 10 µM was -8.54%.
`O=C(O)c1ccn(-c2ccccc2NS(=O)(=O)c2cccc(F)c2)n1` gave a cytotoxicity at 10 µM of -18.6%.
With `O=C1CN(c2ccc(CNC(=O)c3ccc[nH]3)cc2F)CCN1` the cytotoxicity at 10 µM was 1.28%.
`O=C(c1cccnc1-n1cncn1)N1CCN(CC(F)(F)F)CC1` showed a cytotoxicity at 10 µM of 4.39%.
For `CC(CNC(=O)NCCCc1cc(N)n(-c2ccccc2)n1)N(C)C` (stereo not drawn), the cytotoxicity at 10 µM was 11.9%.
Compound `CCc1nc2n(n1)CC(NCc1cnc(N(CC)CC)s1)CC2` (stereo not drawn) has a cytotoxicity at 10 µM of 7.39%.
In the case of `Cc1n[nH]c(C)c1CNC(=O)N1CCCC(Cc2nccn2C)C1` (stereo not drawn), the cytotoxicity at 10 µM is reported as -19.2%.
In the case of `Cc1cc(CSC2CCCN(c3cnn(C)c3)C2=O)no1` (stereo not drawn), the cytotoxicity at 10 µM is reported as 29.7%.
For `Cn1ccc2c(C(=O)N3CCC4(CCOC4)C3)cccc21` (stereo not drawn), the cytotoxicity at 10 µM was -152%.
